# Tests used:
# Format in all cases: functional
# Pseudomonas aeruginosa [1] = assay: In vitro antibacterial activity measured as minimum inhibitory concentration was evaluated on Pseudomonas aeruginosa ATCC 10145 (Pa).; details: Pseudomonas aeruginosa, ATCC 10145; read-out: MIC
# Method in brief: (§1)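 Serial 2-fold agar dilution in Mueller Hinton medium, run side by side with reference quinolones. Inoculum 10^5 cfu/mL; compound range 0.007–16 µg/mL.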
# Pseudomonas aeruginosa [2] = assay: In vivo efficacy as ED50 against Pseudomonas aeruginosa HS-116 by oral administration in mice.; details: Pseudomonas aeruginosa, po; read-out: ED50
# Method in brief: (§2)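 Mice, 4 groups of 10, infected intraperitoneally with slightly more than the LD100 of the organism. A single oral dose was given immediately after infection, with four doses (one per group) chosen from in vitro activity. Survival was scored after one week. ED50 (total dose, mg/kg, protecting 50%) was interpolated among group survival rates.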
# [3] = tested on: Staphylococcus epidermidis; assay: In vitro antibacterial activity measured as minimum inhibitory concentration was evaluated on Staphylococcus epidermidis ATCC 155-1 (Se).; details: Staphylococcus epidermidis, ATCC 155-1; read-out: MIC; method in brief: as §1
# Escherichia coli [4] = assay: In vivo efficacy as ED50 against Escherichia coli HM-42 by oral administration in mice.; details: Escherichia coli, po; read-out: ED50; method in brief: as §2
# Enterobacter cloacae = assay: In vitro antibacterial activity measured as minimum inhibitory concentration, was evaluated on Enterobacter cloacae ATCC 23355 (Ecl).; details: Enterobacter cloacae, ATCC 23355; read-out: MIC
# Staphylococcus aureus [5] = assay: In vivo efficacy as ED50 against Staphylococcus aureus HS-93 by oral administration in mice.; details: Staphylococcus aureus, po; read-out: ED50; method in brief: as §2
# Staphylococcus aureus [6] = assay: In vitro antibacterial activity measured as minimum inhibitory concentration was evaluated on Staphylococcus aureus ATCC 25178 (Sa).; details: Staphylococcus aureus, ATCC 25178; read-out: MIC; method in brief: as §1
# Klebsiella pneumoniae = assay: In vitro antibacterial activity measured as minimum inhibitory concentration was evaluated on klebsiella pneumoniae ATCC 10031 (Kp).; details: Klebsiella pneumoniae, ATCC 10031; read-out: MIC
# Method in brief: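 Serial 2-fold agar dilution in Mueller Hinton medium, run side by side with reference quinolones.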
# Bacillus subtilis = assay: In vitro antibacterial activity measured as minimum inhibitory concentration was evaluated on Bacillus subtilis ATCC 6633(Bs).; details: Bacillus subtilis, ATCC 6633; read-out: MIC; method in brief: as §1
# Bacillus cereus = assay: In vitro antibacterial activity measured as minimum inhibitory concentration was evaluated on Bacillus cereus ATCC 11778 (Bc).; details: Bacillus cereus, ATCC 11778; read-out: MIC; method in brief: as §1
# Escherichia coli [7] = assay: In vitro antibacterial activity measured as minimum inhibitory concentration, was evaluated on Escherichia coli ATCC 23559(Ec).; details: Escherichia coli, ATCC 23559; read-out: MIC; method in brief: as §1
# Morganella morganii = assay: In vitro antibacterial activity measured as minimum inhibitory concentration was evaluated on morganella morganii ATCC 8019 (Mm).; details: Morganella morganii, ATCC 8019; read-out: MIC; method in brief: as §1
# Proteus vulgaris = assay: In vitro antibacterial activity measured as minimum inhibitory concentration was evaluated on proteus vulgaris ATCC 8427 (Pv).; details: Proteus vulgaris, ATCC 8427; read-out: MIC; method in brief: as §1
# Enterococcus faecalis = assay: In vitro antibacterial activity measured as minimum inhibitory concentration was evaluated on Streptococcus faecalis ATCC 10541 (Sf).; details: Enterococcus faecalis, ATCC 10541; read-out: MIC; method in brief: as §1
structure (smiles),measurement,setting,value
C[C@@H]1[C@@H](N)CN1c1c(F)cc2c(=O)c(C(=O)O)cn3c2c1OC[C@@H]3C,MIC,Pseudomonas aeruginosa [1],4 µg/mL
same,ED50,Pseudomonas aeruginosa [2],53 mg/kg
same,MIC,[3],0.25 µg/mL
same,ED50,Escherichia coli [4],50 mg/kg
same,MIC,Enterobacter cloacae,0.25 µg/mL
same,ED50,Staphylococcus aureus [5],46.1 mg/kg
same,MIC,Staphylococcus aureus [6],0.25 µg/mL
same,MIC,Klebsiella pneumoniae,0.06 µg/mL
same,MIC,Bacillus subtilis,0.12 µg/mL
same,MIC,Bacillus cereus,0.5 µg/mL
same,MIC,Escherichia coli [7],0.25 µg/mL
same,MIC,Morganella morganii,0.12 µg/mL
same,MIC,Proteus vulgaris,0.5 µg/mL
same,MIC,Enterococcus faecalis,1 µg/mL
CC1C(N)CN1c1c(F)cc2c(=O)c(C(=O)O)cn(-c3ccc(F)cc3F)c2c1Cl (centres undefined),MIC,Pseudomonas aeruginosa [1],0.5 µg/mL
same,MIC,[3],0.06 µg/mL
same,MIC,Bacillus subtilis,0.03 µg/mL
same,MIC,Bacillus cereus,0.03 µg/mL
same,MIC,Escherichia coli [7],0.03 µg/mL
C[C@H]1COc2c(N3CC(N)C3)c(F)cc3c(=O)c(C(=O)O)cn1c23,MIC,Pseudomonas aeruginosa [1],0.25 µg/mL
same,MIC,[3],0.06 µg/mL
same,MIC,Enterobacter cloacae,0.015 µg/mL
same,MIC,Staphylococcus aureus [6],0.12 µg/mL
same,MIC,Klebsiella pneumoniae,0.015 µg/mL
same,MIC,Bacillus subtilis,0.06 µg/mL
same,MIC,Bacillus cereus,0.12 µg/mL
same,MIC,Escherichia coli [7],0.015 µg/mL
same,MIC,Morganella morganii,0.06 µg/mL
same,MIC,Proteus vulgaris,0.25 µg/mL
same,MIC,Enterococcus faecalis,0.12 µg/mL
CNC1(C)CN(c2c(F)cc3c(=O)c(C(=O)O)cn4c3c2OC[C@@H]4C)C1,MIC,Pseudomonas aeruginosa [1],1 µg/mL
same,MIC,[3],0.12 µg/mL
same,MIC,Enterobacter cloacae,0.06 µg/mL
same,MIC,Staphylococcus aureus [6],0.12 µg/mL
same,MIC,Klebsiella pneumoniae,0.015 µg/mL
same,MIC,Bacillus subtilis,0.06 µg/mL
same,MIC,Bacillus cereus,0.12 µg/mL
same,MIC,Escherichia coli [7],0.015 µg/mL
same,MIC,Morganella morganii,0.06 µg/mL
same,MIC,Proteus vulgaris,0.5 µg/mL
same,MIC,Enterococcus faecalis,0.5 µg/mL
CC1C(N)CN1c1c(F)c(N)c2c(=O)c(C(=O)O)cn(C3CC3)c2c1F (centres undefined),ED50,Pseudomonas aeruginosa [2],102 mg/kg
same,MIC,[3],0.015 µg/mL
same,ED50,Escherichia coli [4],4.2 mg/kg
same,MIC,Enterobacter cloacae,0.015 µg/mL
same,ED50,Staphylococcus aureus [5],8.7 mg/kg
same,MIC,Staphylococcus aureus [6],0.015 µg/mL
same,MIC,Klebsiella pneumoniae,0.015 µg/mL
same,MIC,Bacillus subtilis,0.015 µg/mL
same,MIC,Bacillus cereus,0.015 µg/mL
same,MIC,Escherichia coli [7],0.015 µg/mL
same,MIC,Morganella morganii,0.015 µg/mL
same,MIC,Proteus vulgaris,0.06 µg/mL
same,MIC,Enterococcus faecalis,0.06 µg/mL
CCn1cc(C(=O)O)c(=O)c2cc(F)c(N3CC(N)C3C)c(F)c21 (centres undefined),MIC,Pseudomonas aeruginosa [1],1 µg/mL
same,ED50,Pseudomonas aeruginosa [2],56 mg/kg
same,ED50,Escherichia coli [4],4 mg/kg
same,MIC,Enterobacter cloacae,0.06 µg/mL
same,ED50,Staphylococcus aureus [5],5.1 mg/kg
same,MIC,Bacillus subtilis,0.06 µg/mL
same,MIC,Escherichia coli [7],0.06 µg/mL
same,MIC,Morganella morganii,0.06 µg/mL
same,MIC,Enterococcus faecalis,1 µg/mL
CC1C(N)CN1c1c(F)cc2c(=O)c(C(=O)O)cn(C3CC3)c2c1Cl (centres undefined),ED50,Pseudomonas aeruginosa [2],38 mg/kg
same,MIC,[3],0.03 µg/mL
same,ED50,Escherichia coli [4],2.8 mg/kg
same,MIC,Enterobacter cloacae,0.03 µg/mL
same,ED50,Staphylococcus aureus [5],9.6 mg/kg
same,MIC,Staphylococcus aureus [6],0.03 µg/mL
same,MIC,Klebsiella pneumoniae,0.015 µg/mL
same,MIC,Bacillus subtilis,0.03 µg/mL
same,MIC,Bacillus cereus,0.03 µg/mL
same,MIC,Escherichia coli [7],0.015 µg/mL
same,MIC,Morganella morganii,0.03 µg/mL
same,MIC,Proteus vulgaris,0.03 µg/mL
same,MIC,Enterococcus faecalis,0.06 µg/mL
"CC1COc2c(N3CC(C)(N)C3)c(F)cc3c(=O)c(C(=O)O)cn1c23 (single isomer, unassigned)",MIC,Pseudomonas aeruginosa [1],32 µg/mL
same,MIC,[3],4 µg/mL
same,MIC,Enterobacter cloacae,4 µg/mL
same,MIC,Staphylococcus aureus [6],4 µg/mL
same,MIC,Klebsiella pneumoniae,8 µg/mL
same,MIC,Bacillus subtilis,2 µg/mL
same,MIC,Bacillus cereus,4 µg/mL
same,MIC,Escherichia coli [7],8 µg/mL
same,MIC,Morganella morganii,8 µg/mL
same,MIC,Proteus vulgaris,8 µg/mL
same,MIC,Enterococcus faecalis,4 µg/mL
C[C@@H]1[C@@H](N)CN1c1c(F)cc2c(=O)c(C(=O)O)cn(-c3ccc(F)cc3F)c2c1Cl,MIC,Pseudomonas aeruginosa [1],2 µg/mL
same,MIC,[3],0.5 µg/mL
same,MIC,Enterobacter cloacae,0.25 µg/mL
same,MIC,Staphylococcus aureus [6],0.25 µg/mL
same,MIC,Klebsiella pneumoniae,0.5 µg/mL
same,MIC,Bacillus subtilis,0.12 µg/mL
same,MIC,Bacillus cereus,1 µg/mL
same,MIC,Escherichia coli [7],0.25 µg/mL
same,MIC,Morganella morganii,0.5 µg/mL
same,MIC,Proteus vulgaris,1 µg/mL
same,MIC,Enterococcus faecalis,2 µg/mL
CCNCC1(C)CN(c2c(F)cc3c(=O)c(C(=O)O)cn4c3c2OC[C@@H]4C)C1,MIC,Pseudomonas aeruginosa [1],8 µg/mL
same,MIC,[3],0.25 µg/mL
same,MIC,Enterobacter cloacae,0.5 µg/mL
same,MIC,Staphylococcus aureus [6],0.5 µg/mL
same,MIC,Klebsiella pneumoniae,1 µg/mL
same,MIC,Bacillus subtilis,0.06 µg/mL
same,MIC,Bacillus cereus,0.5 µg/mL
same,MIC,Escherichia coli [7],0.25 µg/mL
same,MIC,Morganella morganii,1 µg/mL
same,MIC,Proteus vulgaris,1 µg/mL
same,MIC,Enterococcus faecalis,2 µg/mL
